Numbering of substitutions follows the chain as printed.
What was measured:
[1] = Antiproliferative activity against human LNCaP-AR cells assessed as reduction in cell viability incubated for 6 days by CCK8 assay; format: functional, cell-based; conditions: 144 h
Procedure, shortened: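 Cells seeded (2×10^4 per well for VCaP, 1–3×10^3 for the others) and compound added after 24 h as a 9-point, 3-fold serial dilution. Exposure 6 days, then CCK-8 for 1–4 h and absorbance at 450 nm. IC50 from curve fit, mean of at least two independent experiments run in duplicate.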

[2] = biological target: T1, Androgen receptor (Homo sapiens, UniProt P10275); format: cell-based, LNCaP
T1 sequence (P10275 whole entry): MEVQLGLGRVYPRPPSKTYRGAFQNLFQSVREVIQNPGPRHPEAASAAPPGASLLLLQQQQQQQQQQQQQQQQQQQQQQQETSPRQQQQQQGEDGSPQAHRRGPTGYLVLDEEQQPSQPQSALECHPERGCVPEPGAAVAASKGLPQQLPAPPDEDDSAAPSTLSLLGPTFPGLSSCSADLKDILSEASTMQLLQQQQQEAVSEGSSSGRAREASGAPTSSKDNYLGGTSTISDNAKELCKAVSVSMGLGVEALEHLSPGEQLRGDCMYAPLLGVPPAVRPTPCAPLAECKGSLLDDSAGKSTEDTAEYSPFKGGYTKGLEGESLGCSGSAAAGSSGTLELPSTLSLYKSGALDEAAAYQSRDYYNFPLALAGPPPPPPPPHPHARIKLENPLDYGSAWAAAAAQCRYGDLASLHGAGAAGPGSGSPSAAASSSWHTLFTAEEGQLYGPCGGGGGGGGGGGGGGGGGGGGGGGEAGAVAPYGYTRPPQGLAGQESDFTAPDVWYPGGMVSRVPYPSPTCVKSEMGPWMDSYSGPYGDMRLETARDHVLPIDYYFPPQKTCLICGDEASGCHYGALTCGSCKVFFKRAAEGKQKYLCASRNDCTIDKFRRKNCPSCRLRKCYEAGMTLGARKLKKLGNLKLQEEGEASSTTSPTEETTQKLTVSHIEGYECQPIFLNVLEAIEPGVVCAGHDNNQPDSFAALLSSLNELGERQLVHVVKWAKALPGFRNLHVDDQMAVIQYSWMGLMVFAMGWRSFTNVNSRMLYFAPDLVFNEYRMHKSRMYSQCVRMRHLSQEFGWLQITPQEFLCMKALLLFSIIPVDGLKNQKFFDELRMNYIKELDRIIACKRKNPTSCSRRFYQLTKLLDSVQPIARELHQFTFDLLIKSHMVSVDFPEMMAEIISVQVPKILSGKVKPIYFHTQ

[3] = tested on: T2, Androgen receptor (Homo sapiens), P10275 [F877L]; assay: Antagonist activity against human AR F876L mutant expressed in human PC3 cells assessed as inhibition of 1 nM R1881-induced transactivation incubated for 24 hrs by dual luciferase reporter gene assay; format: cell-based
T2 sequence (whole entry): T1 sequence (P10275 whole entry) with F877L
Procedure, shortened: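 PC-3 cells in DMEM/F12 (1:1) with 5% charcoal-stripped FBS, cotransfected with 50 ng F876L AR plasmid and 50 ng AR luciferase reporter per well. 24 h post-transfection, compound plus 1 nM R1881 for 24 h. Firefly luminescence normalized to Renilla; mean ± SEM, n = 3.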

[4] = Cmax in Sprague-Dawley rat at 30 mg/kg, po measured at 0.5 hrs by LC-MS/MS analysis; format: ADME, organism-based; set-up: dose 30 mg/kg, route oral; conditions: in vivo
Procedure, shortened: (§1)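 Male SD rats (N = 3), single oral 30 mg/kg in PEG200/DMA (9:1, v/v). Blood from retrobulbar vein at 0–24 h; heparinized plasma, protein precipitation with methanol, LC-MS/MS quantitation; parameters by non-compartmental analysis.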

[5] = Half life in Sprague-Dawley rat at 30 mg/kg, po measured upto 24 hrs by LC-MS/MS analysis; format: ADME, organism-based; conditions: in vivo; procedure, shortened: as §1
[6] = AUC (0 to t) in Sprague-Dawley rat at 30 mg/kg, po measured upto 24 hrs by LC-MS/MS analysis; format: ADME, organism-based; set-up: time < 24 hr, dose 30 mg/kg, route oral; conditions: in vivo
[7] = tested on: VCaP; assay: Antitumor activity against human VCaP cells xenografted in BALB/c nude mouse assessed as inhibition of tumor growth at 30 mg/kg, po qd administered for 40 days relative to control; format: functional; conditions: Mus musculus, VCaP, po, 960 h; read-out: TGI
Procedure, shortened: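 Male BALB/c nude mice, 5 weeks old, s.c. 1 × 10^7 VCaP cells in DMEM/Matrigel (1:1). Castrated under Nembutal at 150–200 mm3 and randomized (n = 8–10). Once tumors regrew to 200–350 mm3, oral 30 mg/kg qd for 40 days. TGI = [1 − (T − T0)/(C − C0)] × 100 from mean tumor volumes on first and last treatment days.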

[8] = biological target: T3, Androgen receptor (Homo sapiens) (UniProt P10275); assay: Antagonist activity at androgen receptor in human VCaP cells assessed as inhibition of R1881-induced FKBP5 mRNA expression after 24 hrs by qRT-PCR analysis; format: cell-based
T3 sequence (whole entry): T1 sequence (P10275 whole entry)
Procedure, shortened: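 VCaP cells held 48 h in DMEM with 5% charcoal-stripped FBS, then 24 h with compound plus 0.2 nM R1881. TRIzol RNA extraction, cDNA synthesis, qRT-PCR for the target mRNA normalized to GAPDH; mean ± SD, n = 3.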

[9] = AUC ( 0 to infinity) in Sprague-Dawley rat at 30 mg/kg, po measured upto 24 hrs by LC-MS/MS analysis; format: ADME, organism-based; set-up: dose 30 mg/kg, time infinity, route oral; conditions: in vivo; procedure, shortened: as §1

- IC50 [2]: 641 nM
- Activity [3]: Dose-dependent effect
- Cmax [4]: 2320 ng/mL
- half-life [5]: 264 min
- AUC(0-t) at 24 h [6]: 4040 ng·h/mL
- Activity [8]: Dose-dependent effect
- AUC(0-inf) [9]: 4060 ng·h/mL
Structure (SMILES): Cc1ccc(-c2c(C)noc2C)cc1Nc1ccc(C#N)c(Cl)c1
- IC50 [1]: 430 nM
- inhibition in vivo at 30 mg/kg [7]: 44.7%
